Assay results published in ChEMBL document CHEMBL1134258, “NAC/MEA conjugate: a new potent antioxidant which increases the GSH level in various cell lines” (Bioorg Med Chem Lett, 2001).

How the values were obtained:
[1] = Effect on intracellular GSH content at 250 uM in human macrophage-derived monocytes (MDMs); assay type: functional
Outline: (§1)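 Human MDMs from healthy-donor PBMCs (Ficoll-Hypaque gradient; monocytes split from PBLs by countercurrent centrifugal elutriation; 7 days differentiation). Cultured in DMEM Glutamax with 10% heat-inactivated FCS plus penicillin/streptomycin/neomycin. Treated 24 h, then lysed; GSH measured by Griffith's method and normalised to protein (Bradford). Run in triplicate across five independent experiments (n=15).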

Homo sapiens [2] = organism: Homo sapiens; experiment: Effective dose required to inhibit 70% of HIV-1 Ba-L-infected MDM''s at 0.01 uM; assay type: functional
[3] = Tested for cytotoxic concentration in human macrophage-derived monocytes (MDMs) at 24 hr treatment; assay type: cell-based
Outline: (§2)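 Human MDMs from donor PBMCs (elutriated monocytes, 7 days differentiation) exposed to the compound for 24 h or 12 days. Cytotoxicity read by neutral-red uptake; CC50 taken as the mean of three independent experiments, each in triplicate.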

Homo sapiens [4] = organism: Homo sapiens; experiment: Effective dose required to inhibit 50% of HIV-1 Ba-L-infected MDM''s at 0.001 uM; assay type: functional
Homo sapiens [5] = organism: Homo sapiens; experiment: Effective dose required to inhibit 90% of HIV-1 Ba-L-infected MDM''s at 0.001 uM; assay type: functional
Homo sapiens [6] = organism: Homo sapiens; experiment: Effective dose required to inhibit 90% of HIV-1 Ba-L-infected MDM''s at 0.01 uM; assay type: functional
[7] = Percent increase in intracellular GSH level at 10 uM in 24 hr treated human macrophage-derived monocytes (MDMs); assay type: functional; outline: as §1
[8] = Percent increase in intracellular GSH level at 100 uM in 24 hr treated human macrophage-derived monocytes (MDMs); assay type: functional; outline: as §1
[9] = Percent increase in intracellular GSH level at 1000 uM in 24 hr treated human macrophage-derived monocytes (MDMs); assay type: functional; outline: as §1
[10] = Percent increase in intracellular GSH level at 250 uM in 24 hr treated human macrophage-derived monocytes (MDMs); assay type: functional; outline: as §1
Homo sapiens [11] = organism: Homo sapiens; experiment: Effective dose required to inhibit 50% of HIV-1 Ba-L-infected MDM''s at 0.01 uM; assay type: functional
Homo sapiens [12] = organism: Homo sapiens; experiment: Effective dose required to inhibit 70% of HIV-1 Ba-L-infected MDM''s at 0.001 uM; assay type: functional
Mus musculus = experiment: Tested for intraperitoneal lethal dose in OF1 mice after 30 days; assay type: functional; details: ip, 720 h
Outline: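 Mice (OF1) dosed intraperitoneally and followed for 30 days. LD50 derived by Probit analysis, with the dose range set in a preliminary study.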

[13] = Tested for cytotoxic concentration in human macrophage-derived monocytes (MDMs) after 12 days; assay type: cell-based; outline: as §2

CC(=O)N[C@@H](CS)C(=O)O.NCCS
GSH [1]: 190%

NCCS [CYSTEAMINE]
GSH [1]: 200%

CC(=O)N[C@@H](CS)C(=O)O [ACETYLCYSTEINE]
GSH [1]: 200%

CC(=O)N[C@@H](CS)C(=O)NCCSC(C)=O
ED70 (Homo sapiens [2]): 90 µM
CC50 at 24 h [3]: > 5000 µM
ED50 (Homo sapiens [4]): 3 µM
ED90 (Homo sapiens [5]): 75 µM
ED90 (Homo sapiens [6]): 190 µM
GSH [1]: 480%
GSH [7]: 0%
GSH [8]: 75%
GSH [9]: 140%
GSH [10]: 165%
ED50 (Homo sapiens [11]): 50 µM
ED70 (Homo sapiens [12]): 15 µM
LD50 (Mus musculus): 700 mg/kg
CC50 at 288 h [13]: 635 µM
